How the values were obtained:
Format in all cases: functional
Rattus norvegicus [1] = experiment: Antiinflammatory activity was assessed by the ability to improve the adjuvant induced arthritis in right primary lesion in rats at oral doses, 33 mg/kg (volume change in the injected paw measured from day 0 to day 8)
In short: (§1)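 Female Sprague–Dawley rats (150–170 g), six per group. Arthritis induced by subcutaneous plantar injection of 0.125 mg killed tubercle bacillus in liquid paraffin into the right hind paw. Dosing was 33 mg/kg orally, daily for 14 days, starting the day before adjuvant. Paw volumes were measured by mercury plethysmography every 2–3 days over 18 days. Primary lesion: right paw, days 0–8. Secondary lesions: right and left (uninjected) paws, days 9–18. Areas under the time-course curves were compared with controls by ANOVA.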

Rattus norvegicus [2] = experiment: Ability to improve the adjuvant induced arthritis in right secondary lesion in rats at oral doses, 33 mg/kg; in short: as §1
Cavia porcellus [3] = species: Cavia porcellus; experiment: Tested for effect on the production of Lipoxygenase (LO) metabolite, 5,12-diHETE in guinea pig peritoneal polymorphonuclear neutrophils at 30 uM concentration
In short: (§2)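 Guinea pig peritoneal PMNs were incubated with [14C]arachidonic acid and stimulated with calcium ionophore A23187. Compounds were tested at 30 μM in 0.1 N NaOH–Krebs Ringer bicarbonate buffer. Radiolabeled cyclooxygenase and lipoxygenase products were identified by HPLC and GC-MS, separated by TLC and quantified by automatic scanning.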

Cavia porcellus [4] = species: Cavia porcellus; experiment: Tested for effect on the production of cyclooxygenase (COX) metabolite, PGF2-alpha (prostaglandin F2-alpha) of arachidonic acid in guinea pig peritoneal polymorphonuclear neutrophils at 30 uM concentration; in short: as §2
Rattus norvegicus [5] = experiment: Antiinflammatory activity was assessed by the ability to improve the adjuvant induced arthritis in left secondary lesion in rats at oral doses, 33 mg/kg (volume change in the injected paw measured from day 9 to day 18)
Cavia porcellus [6] = species: Cavia porcellus; experiment: Tested for effect on the production of cyclooxygenase (COX) metabolite, TXB2 of arachidonic acid in guinea pig peritoneal polymorphonuclear neutrophils at 30 uM concentration; in short: as §2
Rattus norvegicus [7] = species: Rattus norvegicus; experiment: Antiinflammatory activity was assessed improvement of adjuvant induced arthritis in rats, determined by joint mobility of the paw; set-up: concentration or dose not given beside the values
In short: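 Adjuvant arthritis was induced in female Sprague–Dawley rats (150–170 g, groups of six) by right-hind-paw plantar injection of killed tubercle bacillus in paraffin. Treatment was 33 mg/kg orally, daily for 14 days, starting the day before adjuvant. Joint involvement was scored as the angle through which the hind paws moved easily, given as percent change versus nontreated controls.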

Cavia porcellus [8] = species: Cavia porcellus; experiment: Tested for effect on the production of cyclooxygenase (COX) metabolite, PGE-2 (prostaglandin E2) of arachidonic acid in guinea pig peritoneal polymorphonuclear neutrophils at 30 uM concentration; in short: as §2
Cavia porcellus [9] = species: Cavia porcellus; experiment: Tested for effect on the production of Lipoxygenase (LO) metabolite, 5-HETE in guinea pig peritoneal polymorphonuclear neutrophils at 30 uM concentration; in short: as §2

| SMILES | Reduction (Rattus norvegicus [1]) [%] | Reduction (Rattus norvegicus [2]) [%] | Reduction (Cavia porcellus [3]) [%] | Reduction (Cavia porcellus [4]) [%] | Reduction (Rattus norvegicus [5]) [%] | Reduction (Cavia porcellus [6]) [%] | Reduction (Rattus norvegicus [7]) [%] | Reduction (Cavia porcellus [8]) [%] | Reduction (Cavia porcellus [9]) [%] |
| --- | --- | --- | --- | --- | --- | --- | --- | --- | --- |
| Cc1ccc(C(=O)c2ccc(O)c(C(C)C(=O)O)c2)s1 (configuration not stated) | 13 | 11 | -36 | 49 | 29 | 82 | -16 | 54 | -69 |
| CCCC(C(=O)O)c1cc(C(=O)c2cccs2)ccc1O (configuration not stated) | 26 | 30 | -42 | 50 | 52 | 86 | 33 | 87 | -33 |
| O=C1Oc2ccc(C(=O)c3cccs3)cc2/C1=C/c1ccc(C(F)(F)F)cc1 | 3 | 19 | 68 | 67 | 15 | 95 | 4 | 79 | 67 |
| CCC(CC)(C(=O)O)c1cc(C(=O)c2cccs2)ccc1OC | -11 | 16 | – | – | 42 | – | 42 | – | – |
| Cc1ccc(C(=O)c2ccc3c(c2)C(C)C(=O)O3)s1 (configuration not stated) | 10 | 19 | 15 | 28 | 36 | 86 | 15 | 65 | -3 |
| CC(C)(C)c1cc(/C=C2\C(=O)Oc3ccc(C(=O)c4cccs4)cc32)cc(C(C)(C)C)c1O | -28 | -7 | -8 | 6 | 8 | 26 | 17 | -14 | -11 |
| CCC(C(=O)O)c1cc(C(=O)c2cccs2)ccc1O (configuration not stated) | 20 | 64 | -33 | 65 | 76 | 92 | 60 | – | 16 |
| O=C(O)/C(=C\c1ccccc1)c1cc(C(=O)c2cccs2)ccc1O | 15 | 11 | – | – | -15 | – | 5 | – | – |
| CC(C)(C(=O)O)c1cc(C(=O)c2cccs2)ccc1O | 4 | 20 | -23 | 55 | 46 | 90 | 26 | 80 | -20 |
| CCCCC(C(=O)O)c1cc(C(=O)c2cccs2)ccc1O (configuration not stated) | 5 | 29 | 60 | 51 | 53 | 64 | 14 | 44 | 60 |
| COc1ccc(C(=O)c2ccc(O)c(C(C)C(=O)O)c2)cc1 (configuration not stated) | 12 | 31 | -10 | 58 | 22 | 89 | 7 | – | 5 |
| CC1C(=O)Oc2ccc(C(=O)c3ccco3)cc21 (configuration not stated) | -5 | 12 | 3 | – | 25 | 81 | 2 | 81 | 20 |
| CCC(CC)(C(=O)O)c1cc(C(=O)c2cccs2)ccc1O | 6 | 22 | -18 | 50 | 45 | 90 | 38 | 54 | -21 |
| CC1(C)C(=O)Oc2ccc(C(=O)c3cccs3)cc21 | 28 | 36 | 49 | -37 | 50 | 81 | 44 | 81 | 52 |
| CCCC1C(=O)Oc2ccc(C(=O)c3cccs3)cc21 (configuration not stated) | 23 | 41 | 7 | 49 | 67 | 81 | 61 | 85 | -2 |
| CC(C(=O)O)c1cc(C(=O)c2ccc(F)cc2)ccc1O (configuration not stated) | 22 | 32 | -8 | 49 | 56 | 74 | 33 | 46 | -1 |
| CC(C(=O)O)c1cc(C(=O)c2cccs2)ccc1O (configuration not stated) | 39 | 34 | -84 | 76 | 35 | 89 | -15 | 76 | -68 |
| CC(C(=O)O)c1cc(C(=O)c2ccco2)ccc1O (configuration not stated) | -31 | -5 | -17 | 61 | 13 | 87 | 7 | 87 | -14 |
| COc1ccc(C(=O)c2ccc3c(c2)C(C)C(=O)O3)cc1 (configuration not stated) | -9 | 5 | 44 | 51 | 22 | 70 | -9 | – | 50 |
| O=C1Oc2ccc(C(=O)c3cccs3)cc2/C1=C/c1ccc(Cl)cc1 | -5 | -18 | 73 | 69 | -14 | 93 | 12 | 77 | 71 |
| CCC1C(=O)Oc2ccc(C(=O)c3cccs3)cc21 (configuration not stated) | 13 | 51 | 9 | 62 | 81 | 90 | 52 | 79 | 20 |
| O=C1Cc2cc(C(=O)c3cccs3)ccc2O1 | 25 | 9 | -44 | 57 | -35 | 65 | 5 | 54 | -33 |
| O=C(c1ccc(O)c(C(Cc2ccccc2)C(=O)O)c1)c1cccs1 (configuration not stated) | 29 | 30 | – | – | 10 | – | 6 | – | – |
| CC1C(=O)Oc2ccc(C(=O)c3ccccc3)cc21 (configuration not stated) | 5 | 35 | -10 | 56 | 52 | 82 | 29 | 71 | 10 |
